# Source: PMC3041911 (Journal of Molecular Neuroscience, 2010)
# pIC50: −log10 of the molar value. Values joined by “and” are separate entries in the source; they are usually repeats but may differ in a detail not shown here. Identical values can stand only once. Like-named read-outs stand apart in the source and are kept apart here.
# Assays:
# [1] = system: Aβ38, Aβ40 and Aβ42 formation in primary chicken telencephalic neurons; experiment: Aβ secretion assay; format: cell-based; conditions: for Aβ38 E max / Aβ40 E max / Aβ42 E max / pIC50: 24 h treatment
# How it was run: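 Telencephalic neurons from E8 Lohman Brown chicken embryos, mechanically dissociated through a nylon sieve. Neurons were plated at 1.8×10^6 per poly-D-lysine-coated 24-well in DMEM (4.5 g glucose/l, 5% Nu Serum, 0.01% gentamicin, 2 mM L-glutamine). After 48 h the medium was exchanged and neurons were treated for 24 h at 37°C, 5% CO2 with DMSO-dissolved compound at a range of concentrations, vehicle constant.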
# [2] = system: primary chicken telencephalic neurons; experiment: MTT viability assay, primary chicken neurons; format: cell-based; conditions: data not shown
# How it was run: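 MTT viability assay in primary E8 chicken telencephalic neurons. Neurons were plated at 3×10^5 per poly-D-lysine-coated 96-well in DMEM with 5% Nu Serum, 0.01% gentamicin and 2 mM L-glutamine, kept at 37°C, 5% CO2, and exposed to DMSO-dissolved compound over a concentration range.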
# [3] = system: Aβ38, Aβ40 and Aβ42 formation in H4 cells overexpressing human APPK595N/M596L; experiment: Aβ secretion assay; format: cell-based; conditions: for Emax: Homo sapiens; for Aβ38 E max / Aβ40 E max / Aβ42 E max / pIC50: H4 cells hAPPK595N/M596L, 24 h treatment; for Effect on Aβ species at low nanomolar (sub-inhibitory) concentrations: low nanomolar concentrations (DAPT: 10 nM)
# How it was run: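 H4 human neuroglioma line stably transfected with human APP695 K595N/M596L (Swedish) under a CMV/chicken β-actin promoter. Cells were plated at 1×10^4 per 96-well in OptiMEM with 10% FBS, 1% penicillin/streptomycin, 200 μg/ml hygromycin-B and 2.5 μg/ml blasticidin-S. After 48 h the medium was exchanged and cells were dosed for 24 h at 37°C, 5% CO2 with DMSO-dissolved compound at a range of concentrations, vehicle constant.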
# Aβ42 levels = conditions: 100 μM; ref Okochi et al. [2006]; cited from earlier work
# [4] = system: H4 cells overexpressing human APPK595N/M596L; experiment: MTT viability assay, H4 cells; format: cell-based; conditions: data not shown
# [5] = system: total Aβ content in brain tissue; conditions: in vivo administration; ref Dovey et al. [2001]; cited from earlier work
# [6] = system: Aβ formation in primary human neuronal cultures; conditions: read-out: IC50 Aβ total, ref Dovey et al. [2001]; cited from earlier work
# [7] = primary chicken neurons, 10 μM compound, 24 h, mean ± SEM
# [8] = primary chicken neurons, 50 μM compound, 24 h, mean ± SEM
# [9] = H4 cells, 100 μM compound, 24 h, mean ± SEM
# [10] = H4 cells, 10 μM compound, 24 h, mean ± SEM
# [11] = read-out: Aβ38 IC50, primary chicken neurons
# [12] = read-out: Aβ40 IC50, primary chicken neurons
# [13] = read-out: Aβ42 IC50, primary chicken neurons
# [14] = primary chicken neurons, 25 μM compound, 24 h, mean ± SEM
Compound,"pIC50 [1, 11]","pIC50 [1, 12]","pIC50 [1, 13]",pIC50 ([3]; read-out: Aβ38 IC50),pIC50 ([3]; read-out: Aβ40 IC50),pIC50 ([3]; read-out: Aβ42 IC50),"Aβ38 level in percent of vehicle-treated cultures [1, 7] [%]","Aβ42 level in percent of vehicle-treated cultures [1, 7] [%]","Aβ42 level in percent of vehicle-treated cultures [1, 8] [%]","Concentration at which Aβ42 levels start to decline ([1]; primary chicken neurons, 24 h) [µM]",Concentration at which toxicity starts (viability assay) [2] [µM],"Cell viability (MTT), result in words [4]","Cell viability (MTT), result in words [2]","Concentration at which Aβ38, Aβ40 and Aβ42 levels start to decline ([1]; primary chicken neurons, 24 h) [nM]",Aβ38 E max ([1]; primary chicken neurons) [%],Aβ40 E max ([1]; primary chicken neurons) [%],Aβ42 E max ([1]; primary chicken neurons) [%],Aβ38 E max [3] [%],Aβ40 E max [3] [%],Aβ42 E max [3] [%],also measured
"O=C(O)c1cc(Oc2ccc([N+](=O)[O-])cc2)cc(Oc2ccc([N+](=O)[O-])cc2)c1 [CW, 3,5-bis(4-nitrophenoxy)benzoic acid]",,,,,,,127.9 ± 0.9,63.6 ± 2.4,29.9 ± 1.2,5,150,no cell toxicity,,,,,,,,,"Aβ38 level in percent of vehicle-treated cultures [1, 8]: 159.3 ± 8.0%; Aβ40 content (effect in words) ([1]; primary chicken neurons, up to 50 μM compound): unchanged; Aβ38 level in percent of vehicle-treated cultures [3, 9]: 287.5 ± 31.2%; Aβ42 level in percent of vehicle-treated cultures [3, 9]: 16.0 ± 1.8%; Concentration at which Aβ42 levels start to decline ([3]; H4 cells, 24 h): 50 µM; Emax ([3]; 24 h, read-out: Aβ42 E max): 100%; Effect on Aβ42 levels (Aβ42 levels): reduce Aβ42 levels"
"CCCC[C@@H](C=O)NC(=O)[C@H](CC(C)C)NC(=O)OCc1ccccc1 [Calpeptin, benzyloxycarbonylleucyl-norleucinal]",,,,,,,31.1 ± 1.8,259.3 ± 7.3,,,,No toxicity,No toxicity,,,,,,,,"Aβ40 level in percent of vehicle-treated cultures [1, 7]: 89.9 ± 3.8%; Effect on Aβ levels up to 1 μM ([1]; primary chicken neurons, up to a concentration of 1 μM): no effect; Aβ38 level in percent of vehicle-treated cultures [3, 10]: 12.9 ± 2.6%; Aβ40 level in percent of vehicle-treated cultures [3, 10]: 35.5 ± 2.2%; Aβ42 level in percent of vehicle-treated cultures [3, 10]: 90.3 ± 6.0%; Effect on Aβ levels up to 1 μM ([3]; H4 cells, up to a concentration of 1 μM): did not evoke any dramatic changes; Emax ([3]; 24 h, read-out: Aβ38 E max): 100%; Emax ([3]; 24 h, read-out: Aβ40 E max): 100%"
"CSc1ccc(/C=C2/C(C)=C(CC(=O)O)c3cc(F)ccc32)cc1 [Sulindac sulfide, (Z)-5-fluoro-2-methyl-1-[p-(methylthio)benzylidene]indene-3-acetic acid]",,,,,,,,,25.3 ± 2.1,25,75,,,,,,,,,,"Aβ38 level in percent of vehicle-treated cultures [1, 14]: approximately 149.7 ± 6.4%; Aβ42 level in percent of vehicle-treated cultures [1, 14]: 54.7 ± 6.4%; Aβ42 level in percent of vehicle-treated cultures ([3]; H4 cells, 50 μM compound, 24 h, mean ± SEM): 75.0 ± 7.1%; Aβ40 production (effect in words) ([3]; H4 cells, 100 μM compound, 24 h): unaltered; Aβ42 level in percent of vehicle-treated cultures [3, 9]: 39.3 ± 2.0%; Concentration at which Aβ42 levels start to decline ([3]; H4 cells, 24 h): 50 µM; Emax ([3]; 24 h, read-out: Aβ42 E max): 100%; Concentration at which cell toxicity starts (viability assay) ([4]; minor cell toxicity): 150 µM"

# Further lines, with some results ahead:
"pIC50 [1, 11]","pIC50 [1, 12]","pIC50 [1, 13]",pIC50 ([3]; read-out: Aβ38 IC50),pIC50 ([3]; read-out: Aβ40 IC50),pIC50 ([3]; read-out: Aβ42 IC50),Compound,"Aβ38 level in percent of vehicle-treated cultures [1, 7] [%]","Aβ42 level in percent of vehicle-treated cultures [1, 7] [%]","Aβ42 level in percent of vehicle-treated cultures [1, 8] [%]","Concentration at which Aβ42 levels start to decline ([1]; primary chicken neurons, 24 h) [µM]",Concentration at which toxicity starts (viability assay) [2] [µM],"Cell viability (MTT), result in words [4]","Cell viability (MTT), result in words [2]","Concentration at which Aβ38, Aβ40 and Aβ42 levels start to decline ([1]; primary chicken neurons, 24 h) [nM]",Aβ38 E max ([1]; primary chicken neurons) [%],Aβ40 E max ([1]; primary chicken neurons) [%],Aβ42 E max ([1]; primary chicken neurons) [%],Aβ38 E max [3] [%],Aβ40 E max [3] [%],Aβ42 E max [3] [%],also measured
7.21,7.00,6.97,7.70,7.64,7.59,"COC(=O)[C@@H](NC(=O)[C@H](C)NC(=O)Cc1cc(F)cc(F)c1)c1ccccc1 [DAPM, N-(N-3,5-difluorophenacetyl)-L-alanyl-S-phenylglycine methyl ester]",,,,,,no effect on cell viability,no effect on cell viability,50,100,100,100,100,100,100,"Effect on Aβ species at low nanomolar (sub-inhibitory) concentrations ([1]; primary chicken neurons): no increase in Aβ secretion; Concentration at which Aβ38, Aβ40 and Aβ42 levels start to decline ([3]; H4 cells, 24 h): 50 nM; Effect on Aβ species at low nanomolar (sub-inhibitory) concentrations ([3]; H4 cells): increase of all three Aβ forms"
7.15,7.03,7.00,7.30,7.21,7.20 and 7.19,"C[C@H](NC(=O)Cc1cc(F)cc(F)c1)C(=O)N[C@H](C(=O)OC(C)(C)C)c1ccccc1 [DAPT, N-[N-(3,5-difluorophenacetyl-L-alanyl)]-S-phenylglycine t-butyl ester]",,,,,,not affected,not affected,100,100,100,100,100,100,100,"Effect on Aβ species at low nanomolar (sub-inhibitory) concentrations ([1]; primary chicken neurons): no dramatic increase in Aβ levels; Concentration in brain tissue that reduced total Aβ content [5]: ≥ 200 nM; Concentration at which Aβ38, Aβ40 and Aβ42 levels start to decline ([3]; H4 cells, 24 h): 50 nM; Effect on Aβ species at low nanomolar (sub-inhibitory) concentrations ([3]; H4 cells): increased the formation of all three Aβ species; pIC50 [6]: 6.94"
8.43,8.33,8.32,7.03,6.90,6.67,β-secretase inhibitor IV,,,,,,no reduction in cell viability,no reduction in cell viability,5,91,76,70,88,79,86,"Potency of BACE-1 inhibition in primary cells relative to H4 cell line ([1]; primary chicken neurons versus H4 cells hAPPK595N/M596L): approximately tenfold more potent; Aβ42 reduction ([1]; primary chicken neurons, inhibitor concentration 25 nM): more than 50%"
